Values joined by “and” are separate entries in the source; they are usually repeats but may differ in a detail not shown here. Equal entries are not always repeated. “Also recorded” adds a separate entry of the source.
How the values were obtained:
CYP3A and UGT1A4 = conditions: cited from earlier work
[1] = cited from earlier work
[2] = Population pharmacokinetic; format: in vivo, human
Summary of the method: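 Pooled plasma data from a phase I/II study in ALK+ or ROS1+ NSCLC (10–200 mg oral q.d. or 35–100 mg b.i.d.) plus six healthy-participant studies (100 mg oral doses; one study 50 mg i.v.). Nonlinear mixed effects, FOCEI; central/peripheral volumes, first-order ka, F; clearance time-varying from single-dose CLI to steady-state CLMX via induction rate constant; exponential between-subject effects; covariates include rabeprazole co-administration on ka and F.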

[3] = cited from earlier work; remark: listed apart in the source
[4] = healthy volunteers, study B7461008
[5] = bootstrap mean, 1,000 resampled datasets
[6] = high BWT 91.3 kg (90th percentile), final PopPK model prediction
[7] = highest possible exposure at 100 mg q.d.: BWT 50 kg, BALB 3.2 mg/dL, no PPI use
[8] = low BWT 50 kg (10th percentile), final PopPK model prediction
[9] = lowest possible exposure at 100 mg q.d.: BWT 91.3 kg, BALB 4.6 mg/dL, PPI use

lower CL (initial and time-varying induced) compared with 100 mg q.d. ([2]; 10 mg q.d. lorlatinib): 12.4%
higher CL (initial and time-varying induced) compared with 100 mg q.d. ([2]; 200 mg q.d. lorlatinib): 13.8%
decrease in ka relative to a typical patient without PPI use ([2]; PPI use): 67.5%
θ CLMX [2, 5]: 14.584 L/h
θ D1 [2, 5]: 1.149 h
θ F [2, 5]: 0.764
θ IND [2, 5]: 0.027
θ PPI on ka [2, 5]: −0.664
θ Q [2, 5]: 22.491 L/h
θ V2 [2, 5]: 120.618 L
θ V3 [2, 5]: 156.640 L
θ ka [2, 5]: 3.128 h⁻¹
ωFωCL [2, 5]: -0.005
ωV2ωV3 [2, 5]: −0.017
ω^2 F [2, 5]: 0.023
ω^2 V2 [2, 5]: 0.085
ω^2 V3 [2, 5]: 0.099
ω^2 ka [2, 5]: 2.345
increase in CL with every unit of BALB over 4 mg/dL ([2]; final PopPK model): 6.68%
θ BALB on CL (covariate effect of baseline albumin) ([2]; final PopPK model estimate): 0.067
θ D1, zero-order duration of absorption ([2]; final PopPK model estimate): 1.15 h and 1.148 h
θ PPI on ka (covariate effect of proton pump inhibitor use) ([2]; final PopPK model estimate): –0.675
θ TDOSE on CL (covariate effect of total daily dose) ([2]; final PopPK model estimate): 0.001
θ WNCL on CL (covariate effect of standardized creatinine clearance) ([2]; final PopPK model estimate): 0.235
ωFωCL (IIV covariance) ([2]; final PopPK model estimate): -0.006
ωV2ωV3 (IIV covariance) ([2]; final PopPK model estimate): −0.017
ω^2 F (IIV) ([2]; final PopPK model estimate): 0.022
ω^2 V2 (IIV) ([2]; final PopPK model estimate): 0.086
ω^2 V3 (IIV) ([2]; final PopPK model estimate): 0.101
ω^2 ka (IIV) ([2]; final PopPK model estimate): 2.329
θ ka, first-order absorption rate constant ([2]; final PopPK model estimate, no PPI use): 3.1 h⁻¹ and 3.11 h⁻¹ and 3.113 h⁻¹
θ IND, rate constant of induction ([2]; final PopPK model estimate, unit not given): 0.0199 and 0.020
increase in CL compared with the typical patient (BALB 4 mg/dL) ([2]; high BALB 4.6 mg/dL (90th percentile)): 4%
increase in CL relative to the typical patient [2, 6]: 22%
increase in V2 relative to the typical patient [2, 6]: 30.4%
change in ka compared with a typical patient [2, 7]: unchanged
decrease in CL compared with a typical patient [2, 7]: 26.5%
decrease in V2 compared with a typical patient [2, 7]: 28.6%
bioavailability ([2]; human, plasma, oral): 75.9%
reduction in CL relative to a typical patient [2, 8]: 22.3%
reduction in V2 relative to a typical patient [2, 8]: 28.6%
decrease in ka compared with a typical patient [2, 9]: 67.5%
increase in CL compared with a typical patient [2, 9]: 26.9%
increase in V2 compared with a typical patient [2, 9]: 30.4%
Compound: C[C@H]1Oc2cc(cnc2N)-c2c(nn(C)c2C#N)CN(C)C(=O)c2ccc(F)cc21 [lorlatinib]
metabolizing enzymes (CYP3A and UGT1A4): metabolized primarily by cytochrome P450 (CYP)3A and UGT1A4, and to a lesser extent by CYP2C8, CYP2C19, CYP3A5, and UGT1A3
effect of a high-fat meal on lorlatinib exposure [1]: not to have a meaningful effect
effect of PPI rabeprazole co-administration on lorlatinib AUCinf [1, 4]: no effect; also recorded: without changing
reduction of lorlatinib Cmax by co-administration of the PPI rabeprazole [1, 4]: ~ 30% and 30%
dose-limiting toxicities ([3]; 150 mg q.d., dose escalation portion of Study B7461001): dose‐limiting toxicities were seen
steady-state lorlatinib CL versus dose ([3]; Study B7461001, noncompartmental analysis): increased with increasing dose
levels of CYP3A4 activity (urine 6-beta-hydroxy-cortisol/cortisol and plasma 4-beta-hydroxy-cholesterol/cholesterol ratios) ([3]; phase I portion of B7461001, multiple dosing): initially increased with time following multiple dosing
accumulation after multiple dosing ([3]; phase I portion of B7461001): less than expected

— paper PMC7894400 (CPT: Pharmacometrics & Systems Pharmacology, 2021)
